Assay results as given in ChEMBL document CHEMBL1158339, “Synthesis and anti-microbial screening of some Schiff bases of 3-amino-6,8-dibromo-2-phenylquinazolin-4(3H)-ones” (2009).
Converted amounts (≈) assume the structure as drawn.

How the values were obtained:
Type in all cases: functional
Escherichia coli [1] = test: Antibacterial activity against Escherichia coli ATCC 25922 after 24 hrs by agar streak dilution method; details: ATCC 25922, 24 h
In short: (§1)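 Agar streak dilution MIC. Stock […] in dimethyl formamide. Graded quantities go into molten sterile nutrient agar, poured at 40–50 °C to 3–4 mm depth and left to solidify. Plates are streaked with about 10⁵ cfu/ml bacterial suspension and incubated 24 h at 37 °C. MIC is the lowest concentration with no visible growth.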

Aspergillus niger [2] = test: Antifungal activity against Aspergillus niger ATCC 9029 after 48 hrs by agar streak dilution method; details: ATCC 9029, 48 h
In short: as §1, with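 “Fungal agar” for “Agar”, “dilution.” for “dilution MIC.”, “Sabouraud dextrose” for “nutrient”, “inoculated” for “streaked”, “cfu/ml” for “cfu/ml bacterial”, “48” for “24”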

Escherichia coli [3] = test: Antibacterial activity against Escherichia coli ATCC 25922 after 24 hrs by paper disk diffusion technique
In short: (§2)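 Paper disc diffusion. Nutrient agar autoclaved 120 °C, 30 min, then inoculated at 40–50 °C with 1 ml/100 ml of a 10⁵ cfu/ml suspension matched to McFarland standard and poured to 3–4 mm. Discs impregnated with compound in dimethyl formamide are laid on the solidified agar. Plates are held 1 h at room temperature, then 24 h at 37 °C.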

Pseudomonas aeruginosa [4] = test: Antibacterial activity against Pseudomonas aeruginosa ATCC 2853 after 24 hrs by agar streak dilution method; details: ATCC 2853, 24 h; in short: as §1
Aspergillus fumigatus [5] = test: Antifungal activity against Aspergillus fumigatus ATCC 46645 after 48 hrs by agar streak dilution method; details: ATCC 46645, 48 h
In short: as §1, with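 “Fungal agar” for “Agar”, “dilution.” for “dilution MIC.”, “Sabouraud dextrose” for “nutrient”, “inoculated” for “streaked”, “cfu/ml” for “cfu/ml bacterial”, “48” for “24”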

Micrococcus luteus [6] = test: Antibacterial activity against Micrococcus luteus ATCC 4698 after 24 hrs by agar streak dilution method; details: NCTC 2665, 24 h; in short: as §1
Aspergillus fumigatus [7] = test: Antifungal activity against Aspergillus fumigatus ATCC 46645 after 48 hrs by paper disk diffusion technique
In short: (§3)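 Fungal disc diffusion. Autoclaved (120 °C, 30 min) medium is inoculated at 40–50 °C with 1 ml/100 ml of a 10⁵ cfu/ml McFarland-matched suspension and poured to 3–4 mm. Compound-impregnated paper discs in dimethyl formamide are applied. Plates are held 1 h at room temperature, then incubated 48 h at 37 °C.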

[8] = test system: Staphylococcus epidermidis; test: Antibacterial activity against Staphylococcus epidermidis ATCC 155 after 24 hrs by agar streak dilution method; details: ATCC 155, 24 h; in short: as §1
Staphylococcus aureus [9] = test: Antibacterial activity against Staphylococcus aureus ATCC 9144 after 24 hrs by agar streak dilution method; details: ATCC 9144, 24 h; in short: as §1
Klebsiella pneumoniae [10] = test: Antibacterial activity against Klebsiella pneumoniae ATCC 11298 after 24 hrs by agar streak dilution method; details: ATCC 11298, 24 h; in short: as §1
Bacillus cereus [11] = test: Antibacterial activity against Bacillus cereus ATCC 11778 after 24 hrs by agar streak dilution method; details: ATCC 11778, 24 h; in short: as §1
Staphylococcus aureus [12] = test: Antibacterial activity against Staphylococcus aureus ATCC 9144 after 24 hrs by paper disk diffusion technique; in short: as §2
Klebsiella pneumoniae [13] = test: Antibacterial activity against Klebsiella pneumoniae ATCC 11298 after 24 hrs by paper disk diffusion technique; in short: as §2
[14] = test system: Staphylococcus epidermidis; test: Antibacterial activity against Staphylococcus epidermidis ATCC 155 after 24 hrs by paper disk diffusion technique; in short: as §2
Aspergillus niger [15] = test: Antifungal activity against Aspergillus niger ATCC 9029 after 48 hrs by paper disk diffusion technique; in short: as §3
Bacillus cereus [16] = test: Antibacterial activity against Bacillus cereus ATCC 11778 after 24 hrs by paper disk diffusion technique; in short: as §2
Pseudomonas aeruginosa [17] = test: Antibacterial activity against Pseudomonas aeruginosa ATCC 2853 after 24 hrs by paper disk diffusion technique; in short: as §2
Micrococcus luteus [18] = test: Antibacterial activity against Micrococcus luteus ATCC 4698 after 24 hrs by paper disk diffusion technique; in short: as §2
Aspergillus fumigatus [19] = test: Antifungal activity against Aspergillus fumigatus ATCC 46645 at 100 ug/disk after 48 hrs by paper disk diffusion technique; details: ATCC 46645, 48 h, read-out: IZ
In short: (§4)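 Paper disc diffusion: autoclaved medium at 40–50 °C was seeded at 1 ml/100 ml with a suspension of about 10⁵ cfu/ml matched to McFarland standard and poured 3–4 mm deep. Discs impregnated with compound in dimethylformamide were placed on the set medium. There was 1 h pre-incubation at room temperature, then 48 h at 37 °C. Ketoconazole disc served as reference.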

Aspergillus niger [20] = test: Antifungal activity against Aspergillus niger ATCC 9029 at 100 ug/disk after 48 hrs by paper disk diffusion technique; details: ATCC 9029, 48 h, read-out: IZ; in short: as §4

SMILES | MIC (Escherichia coli [1]) [µg/mL] | MIC (Aspergillus niger [2]) [µg/mL] | MIC (Pseudomonas aeruginosa [4]) [µg/mL] | MIC (Aspergillus fumigatus [5]) [µg/mL] | MIC (Micrococcus luteus [6]) [µg/mL] | MIC [8] [µg/mL] | MIC (Staphylococcus aureus [9]) [µg/mL] | MIC (Klebsiella pneumoniae [10]) [µg/mL] | MIC (Bacillus cereus [11]) [µg/mL] | inhibition zone (IZ) (Escherichia coli [3]) [mm] | inhibition zone (IZ) (Aspergillus fumigatus [7]) [mm] | inhibition zone (IZ) (Staphylococcus aureus [12]) [mm] | inhibition zone (IZ) (Klebsiella pneumoniae [13]) [mm] | inhibition zone (IZ) [14] [mm] | inhibition zone (IZ) (Aspergillus niger [15]) [mm] | inhibition zone (IZ) (Bacillus cereus [16]) [mm] | inhibition zone (IZ) (Pseudomonas aeruginosa [17]) [mm] | inhibition zone (IZ) (Micrococcus luteus [18]) [mm] | zone of inhibition at 100 µg/disc (Aspergillus fumigatus [19]) [mm] | zone of inhibition at 100 µg/disc (Aspergillus niger [20]) [mm]
COc1ccc(/C=N/n2c(-c3ccccc3)nc3c(Br)cc(Br)cc3c2=O)cc1 | 29.9 (≈ 58.3 µM) | 10.1 (≈ 19.7 µM) | 36.2 (≈ 70.5 µM) | 12.3 (≈ 24 µM) | 34.2 (≈ 66.6 µM) | 22.2 (≈ 43.3 µM) | 32.1 (≈ 62.6 µM) | 33.4 (≈ 65.1 µM) | 31.9 (≈ 62.2 µM) | 19 | 24 | 19 | 20 | 20 | 23 | 19 | 16 | 18 | – | –
O=c1c2cc(Br)cc(Br)c2nc(-c2ccccc2)n1/N=C/C=C/c1ccccc1 | 20.1 (≈ 39.5 µM) | 11.8 (≈ 23.2 µM) | 25.1 (≈ 49.3 µM) | 14.6 (≈ 28.7 µM) | 22.8 (≈ 44.8 µM) | 21.4 (≈ 42 µM) | 23.8 (≈ 46.7 µM) | 19.8 (≈ 38.9 µM) | 21.9 (≈ 43 µM) | 25 | 22 | 20 | 25 | 24 | 24 | 23 | 19 | 21 | – | –
COc1cc(/C=N/n2c(-c3ccccc3)nc3c(Br)cc(Br)cc3c2=O)ccc1O | 31.2 (≈ 59 µM) | 12.7 (≈ 24 µM) | 33.4 (≈ 63.1 µM) | 15.2 (≈ 28.7 µM) | 28.1 (≈ 53.1 µM) | 24.2 (≈ 45.7 µM) | 21.6 (≈ 40.8 µM) | 28.2 (≈ 53.3 µM) | 35.1 (≈ 66.3 µM) | 24 | 23 | 23 | 23 | 23 | 24 | 17 | 19 | 24 | – | –
O=c1c2cc(Br)cc(Br)c2nc(-c2ccccc2)n1/N=C/c1ccc([N+](=O)[O-])cc1 | 30.2 (≈ 57.2 µM) | 14.4 (≈ 27.3 µM) | 34.2 (≈ 64.8 µM) | 10.9 (≈ 20.6 µM) | 27.4 (≈ 51.9 µM) | 21.8 (≈ 41.3 µM) | 22.4 (≈ 42.4 µM) | 35.7 (≈ 67.6 µM) | 32.8 (≈ 62.1 µM) | 23 | 25 | 22 | 20 | 22 | 24 | 20 | 21 | 23 | – | –
COc1cc(/C=N/n2c(-c3ccccc3)nc3c(Br)cc(Br)cc3c2=O)cc(OC)c1OC | 18.2 (≈ 31.7 µM) | 8.6 (≈ 15 µM) | 19.3 (≈ 33.7 µM) | 10.1 (≈ 17.6 µM) | 18.8 (≈ 32.8 µM) | 19.1 (≈ 33.3 µM) | 18.9 (≈ 33 µM) | 16.7 (≈ 29.1 µM) | 21.7 (≈ 37.9 µM) | 27 | 24 | 26 | 28 | 25 | 26 | 23 | 24 | 24 | – | –
CC(=O)N1CCN(c2ccc(OCC3COC(Cn4ccnc4)(c4ccc(Cl)cc4Cl)O3)cc2)CC1 (stereo not given) [KETOCONAZOLE] | – | 6.1 (≈ 11.5 µM) | – | 0.23 (≈ 0.433 µM) | – | – | – | – | – | – | – | – | – | – | – | – | – | – | 29 | 30
CN(C)c1ccc(/C=N/n2c(-c3ccccc3)nc3c(Br)cc(Br)cc3c2=O)cc1 | 29.1 (≈ 55.3 µM) | 14.7 (≈ 27.9 µM) | 32.1 (≈ 61 µM) | 15.9 (≈ 30.2 µM) | 26.2 (≈ 49.8 µM) | 19.8 (≈ 37.6 µM) | 27.9 (≈ 53 µM) | 22.7 (≈ 43.1 µM) | 30.1 (≈ 57.2 µM) | 20 | 22 | 19 | 23 | 25 | 19 | 19 | 18 | 21 | – | –
O=c1c2cc(Br)cc(Br)c2nc(-c2ccccc2)n1/N=C/c1cccc([N+](=O)[O-])c1 | 19.8 (≈ 37.5 µM) | 10.7 (≈ 20.3 µM) | 36.1 (≈ 68.4 µM) | 11.6 (≈ 22 µM) | 30.1 (≈ 57 µM) | 21.8 (≈ 41.3 µM) | 22.6 (≈ 42.8 µM) | 34.6 (≈ 65.5 µM) | 23.6 (≈ 44.7 µM) | 26 | 23 | 21 | 21 | 22 | 25 | 22 | 19 | 23 | – | –

The next lines start with results.

MIC (Escherichia coli [1]) [µg/mL] | MIC (Aspergillus niger [2]) [µg/mL] | MIC (Pseudomonas aeruginosa [4]) [µg/mL] | MIC (Aspergillus fumigatus [5]) [µg/mL] | MIC (Micrococcus luteus [6]) [µg/mL] | MIC [8] [µg/mL] | MIC (Staphylococcus aureus [9]) [µg/mL] | MIC (Klebsiella pneumoniae [10]) [µg/mL] | MIC (Bacillus cereus [11]) [µg/mL] | SMILES | inhibition zone (IZ) (Escherichia coli [3]) [mm] | inhibition zone (IZ) (Aspergillus fumigatus [7]) [mm] | inhibition zone (IZ) (Staphylococcus aureus [12]) [mm] | inhibition zone (IZ) (Klebsiella pneumoniae [13]) [mm] | inhibition zone (IZ) [14] [mm] | inhibition zone (IZ) (Aspergillus niger [15]) [mm] | inhibition zone (IZ) (Bacillus cereus [16]) [mm] | inhibition zone (IZ) (Pseudomonas aeruginosa [17]) [mm] | inhibition zone (IZ) (Micrococcus luteus [18]) [mm] | zone of inhibition at 100 µg/disc (Aspergillus fumigatus [19]) [mm] | zone of inhibition at 100 µg/disc (Aspergillus niger [20]) [mm]
20.2 (≈ 39 µM) | 10.2 (≈ 19.7 µM) | 22.8 (≈ 44 µM) | 12.6 (≈ 24.3 µM) | 33.8 (≈ 65.3 µM) | 25.6 (≈ 49.5 µM) | 28.4 (≈ 54.9 µM) | 21.8 (≈ 42.1 µM) | 36.1 (≈ 69.7 µM) | O=c1c2cc(Br)cc(Br)c2nc(-c2ccccc2)n1/N=C/c1ccc(Cl)cc1 | 27 | 22 | 19 | 25 | 20 | 25 | 19 | 26 | 23 | – | –
19.8 (≈ 39.8 µM) | 15.2 (≈ 30.6 µM) | 21.2 (≈ 42.6 µM) | 14.6 (≈ 29.4 µM) | 25.1 (≈ 50.5 µM) | 22.6 (≈ 45.5 µM) | 31.1 (≈ 62.6 µM) | 29.1 (≈ 58.5 µM) | 21.9 (≈ 44 µM) | Cc1ccc(/C=N/n2c(-c3ccccc3)nc3c(Br)cc(Br)cc3c2=O)cc1 | 24 | 24 | 18 | 19 | 20 | 22 | 21 | 22 | 23 | – | –
20.4 (≈ 40.9 µM) | 12.2 (≈ 24.4 µM) | 37.2 (≈ 74.5 µM) | 13.6 (≈ 27.2 µM) | 28.2 (≈ 56.5 µM) | 21.3 (≈ 42.7 µM) | 21.8 (≈ 43.7 µM) | 24.3 (≈ 48.7 µM) | 19.9 (≈ 39.9 µM) | O=c1c2cc(Br)cc(Br)c2nc(-c2ccccc2)n1/N=C/c1ccccc1O | 22 | 23 | 20 | 22 | 24 | 22 | 21 | 17 | 18 | – | –
33.4 (≈ 69.1 µM) | 9.7 (≈ 20.1 µM) | 28.7 (≈ 59.4 µM) | 11.1 (≈ 23 µM) | 31.8 (≈ 65.8 µM) | 33.6 (≈ 69.5 µM) | 35.4 (≈ 73.3 µM) | 27.7 (≈ 57.3 µM) | 29.4 (≈ 60.8 µM) | O=c1c2cc(Br)cc(Br)c2nc(-c2ccccc2)n1/N=C/c1ccccc1 | 17 | 22 | 17 | 21 | 18 | 24 | 20 | 19 | 19 | – | –
21.8 (≈ 43.7 µM) | 9.1 (≈ 18.2 µM) | 22.6 (≈ 45.3 µM) | 10.7 (≈ 21.4 µM) | 17.2 (≈ 34.5 µM) | 20.9 (≈ 41.9 µM) | 17.3 (≈ 34.7 µM) | 19 (≈ 38.1 µM) | 19.3 (≈ 38.7 µM) | O=c1c2cc(Br)cc(Br)c2nc(-c2ccccc2)n1/N=C/c1ccc(O)cc1 | 23 | 21 | 24 | 27 | 22 | 24 | 21 | 25 | 26 | – | –
